The test system of data set [1] is RIP1 pathway activation (CCL4 release in human whole blood). Kind of data set: PK-PD modeling. In kind it is cell-based. An outline of the steps:
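CCL4 inhibition from the ex vivo stimulated whole-blood assay was related to GDC-8264 plasma concentrations measured in the same volunteers by PK-PD modelling. The model estimated the IC50 and the maximal target inhibition.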

The conditions of data set [2]: MAD both doses, comparable between day 1 and day 14.

Data on 1 compound can be found in publication PMC10582670 (Clinical and Translational Science, 2023).

Values after ≈ are worked out from the molar mass of the structure shown.

For the compound `O=C(c1nc2n(n1)[C@H](c1ccccc1)C[C@@H]2F)C1CC1` [GDC‐8264], the IC50 in data set [1] (Homo sapiens, read-out: half-maximal inhibitory concentration (IC50) for the inhibition of CCL4 release) worked out at 0.58 ng/mL (≈ 2.14 nM). Besides, the “maximal inhibition of the target” value in data set [1] (estimated by PK-PD (Emax) modeling) is 99.4%. The “Geometric mean CLr0-τ” value in data set [2] was ~ 0.008 L/h.
